Measurements reported in ChEMBL document CHEMBL2177000, “Pharmacokinetic optimization of class-selective histone deacetylase inhibitors and identification of associated candidate predictive biomarkers of hepatocellular carcinoma tumor response” (J Med Chem, 2012).
Calls of active or inactive are those of the source. The rule behind the calls is not given here.

Columns and labels:
HGC-27 = type: functional, Homo sapiens
BEL-7404 = assay: Antitumor activity against human BEL-7404 cells xenografted in BALB/C mouse assessed as tumor growth inhibition at 50 mg/kg, po qd for 4 weeks; settings: BEL-7404, po, 672 h, read-out: TGI
Mus musculus [1] = assay: Down-regulation of WNT5A gene expression in human hepatocellular carcinoma patient tumor xenografted in BALB/C mouse at 100 mg/kg, po administered every other day for 4 weeks by […]; type: functional, organism-based; parameters: dose 100 mg/kg
Method in brief: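 Patient-derived HCC xenografts dosed 100 mpk Q2D PO; tumor total RNA (TRIzol, DNase I treated, column-purified) run on a customized 22-gene qRT-PCR array; ΔCt against mean of GAPDH and β-glucuronidase, fold-change relative to day 0 (pre-treatment).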

SGC-7901 [2] = assay: Inhibition of Class 1 histone deacetylase in human SGC7901 cells assessed as histone H3 acetylation at 0.6 to 5 uM incubated for 24 hrs by Western blot method; type: cell-based
Method in brief: (§1)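 SGC-7901 cells (1 × 10^6) seeded overnight, treated 24 h at indicated concentrations; lysed on ice with protease inhibitor, 15 000 g supernatant; 30 μg protein by SDS-PAGE, nitrocellulose, antibody probing for acetylated histone H3 and p21, ECL detection.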

SGC-7901 [3] = assay: Induction of cell cycle arrest in human SGC7901 cells assessed as reduction in accumulation at S phase incubated for 24 hrs by flow cytometry; type: functional, cell-based
Method in brief: (§2)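 SGC-7901 cells (1 × 10^5, about 50% confluent) treated 24 h with a concentration series; fixed in chilled 70% ethanol 1 h at 4 °C, stained 1 h at room temperature with propidium iodide (50 μg/mL) plus RNase A and 0.05% Triton X-100; analysed by flow cytometry.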

SGC-7901 [4] = assay: Inhibition of Class 1 histone deacetylase in human SGC7901 cells assessed as […] at 0.6 to 5 uM incubated for 24 hrs by Western blot method; type: cell-based
Method in brief: as §1

Mus musculus [5] = assay: Reactivation of SPINT2 gene expression in treatment responding human hepatocellular carcinoma patient tumor xenografted in BALB/C mouse at 100 mg/kg, po administered every other day for 4 weeks; type: functional, organism-based; parameters: dose 100 mg/kg
Method in brief: (§3)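 Patient HCC tumor fragments (3 × 3 × 3 mm3) implanted subcutaneously in female BALB/c nu/nu mice; at ~200 (150−250) mm3 dosed orally Q2D 100 mpk in 15% Kleptose pH 4.5 tartaric buffer for about four weeks. Tumor RNA (TRIzol, DNase I) run on 22-gene qRT-PCR array, normalized to GAPDH/β-glucuronidase by ΔCt, fold change versus day 0.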

Mus musculus [6] = assay: Up-regulation of THBS1 gene expression in human hepatocellular carcinoma patient tumor xenografted in BALB/C mouse at 100 mg/kg, po administered every other day for 4 weeks by […]; type: functional, organism-based; parameters: dose 100 mg/kg
Method in brief: as §3

Mus musculus [7] = assay: Up-regulation of CDKN1C gene expression in human hepatocellular carcinoma patient tumor xenografted in BALB/C mouse at 100 mg/kg, po administered every other day for 4 weeks by […]; type: functional, organism-based; parameters: dose 100 mg/kg
Method in brief: as §3

Mus musculus [8] = assay: Up-regulation of CCND2 gene expression in human hepatocellular carcinoma patient tumor xenografted in BALB/C mouse at 100 mg/kg, po administered every other day for 4 weeks by […]; type: functional, organism-based; parameters: dose 100 mg/kg
Method in brief: as §3

Homo sapiens = assay: Antitumor activity against treatment non-responding human hepatocellular carcinoma patient tumor xenografted in BALB/C mouse assessed as tumor growth inhibition at 100 mg/kg, po administered every other day for 4 weeks; type: functional, organism-based; parameters: dose 100 mg/kg
Method in brief: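 Tumor fragments (3×3×3 mm3) from HCC patients implanted subcutaneously in right flank of female BALB/c nu/nu mice (6−7 weeks). At about 200 (150−250) mm3, randomized (n = 10 per arm); Q2D PO 100 mpk in 15% Kleptose pH 4.5 tartaric buffer, about four weeks; caliper tumor volume three times weekly.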

Mus musculus [9] = assay: Up-regulation of FN1 gene expression in human hepatocellular carcinoma patient tumor xenografted in BALB/C mouse at 100 mg/kg, po administered every other day for 4 weeks by […]; type: functional, organism-based; parameters: dose 100 mg/kg
Method in brief: as §3

SGC-7901 [10] = assay: Induction of cell cycle arrest in human SGC7901 cells assessed as accumulation at G1/G2 phase incubated for 24 hrs by flow cytometry; type: functional, cell-based
Method in brief: as §2

[11] = Clearance in mouse liver microsomes at 1 uM incubated for 10 mins by LC-MS/MS method; type: ADME, Microsome
Method in brief: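 Liver microsomes (human or mouse, 0.5 mg/mL) in 100 mM potassium phosphate pH 7.4 with 1 μM compound, prewarmed 10 min at 37 °C, started with NADPH (10 mM); stopped at 0, 3, 6, 9, 15, 30 min with ice-cold methanol containing tolbutamide internal standard; LC-MS/MS. Hepatic clearance (mL/min/kg) calculated from intrinsic clearance.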

Cytochrome P450 2D6 = Cytochrome P450 2D6 (Homo sapiens, UniProt P10635); assay: Inhibition of CYP2D6 in human liver microsomes in presence of NADPH by LC-MS/MS method; type: ADME, Microsome
Chain of Cytochrome P450 2D6 (P10635 whole entry): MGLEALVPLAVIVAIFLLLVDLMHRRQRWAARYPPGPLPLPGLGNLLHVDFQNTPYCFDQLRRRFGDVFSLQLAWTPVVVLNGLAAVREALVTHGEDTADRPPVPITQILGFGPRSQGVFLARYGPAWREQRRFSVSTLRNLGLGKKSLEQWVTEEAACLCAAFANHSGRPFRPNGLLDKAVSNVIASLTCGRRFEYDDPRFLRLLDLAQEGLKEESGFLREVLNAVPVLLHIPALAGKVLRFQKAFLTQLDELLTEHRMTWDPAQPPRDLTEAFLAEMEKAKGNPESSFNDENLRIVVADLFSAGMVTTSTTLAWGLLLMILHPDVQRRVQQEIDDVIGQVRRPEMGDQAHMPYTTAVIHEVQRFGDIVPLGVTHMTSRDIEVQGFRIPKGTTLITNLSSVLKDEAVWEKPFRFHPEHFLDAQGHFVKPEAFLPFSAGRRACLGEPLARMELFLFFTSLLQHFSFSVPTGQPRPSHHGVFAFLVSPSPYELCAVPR

[12] = target: Voltage-gated inwardly rectifying potassium channel KCNH2 (Homo sapiens, UniProt Q12809); assay: Inhibition of human ERG expressed in CHO cells by patch clamp method; type: cell-based
Chain of Voltage-gated inwardly rectifying potassium channel KCNH2 (Q12809 whole entry): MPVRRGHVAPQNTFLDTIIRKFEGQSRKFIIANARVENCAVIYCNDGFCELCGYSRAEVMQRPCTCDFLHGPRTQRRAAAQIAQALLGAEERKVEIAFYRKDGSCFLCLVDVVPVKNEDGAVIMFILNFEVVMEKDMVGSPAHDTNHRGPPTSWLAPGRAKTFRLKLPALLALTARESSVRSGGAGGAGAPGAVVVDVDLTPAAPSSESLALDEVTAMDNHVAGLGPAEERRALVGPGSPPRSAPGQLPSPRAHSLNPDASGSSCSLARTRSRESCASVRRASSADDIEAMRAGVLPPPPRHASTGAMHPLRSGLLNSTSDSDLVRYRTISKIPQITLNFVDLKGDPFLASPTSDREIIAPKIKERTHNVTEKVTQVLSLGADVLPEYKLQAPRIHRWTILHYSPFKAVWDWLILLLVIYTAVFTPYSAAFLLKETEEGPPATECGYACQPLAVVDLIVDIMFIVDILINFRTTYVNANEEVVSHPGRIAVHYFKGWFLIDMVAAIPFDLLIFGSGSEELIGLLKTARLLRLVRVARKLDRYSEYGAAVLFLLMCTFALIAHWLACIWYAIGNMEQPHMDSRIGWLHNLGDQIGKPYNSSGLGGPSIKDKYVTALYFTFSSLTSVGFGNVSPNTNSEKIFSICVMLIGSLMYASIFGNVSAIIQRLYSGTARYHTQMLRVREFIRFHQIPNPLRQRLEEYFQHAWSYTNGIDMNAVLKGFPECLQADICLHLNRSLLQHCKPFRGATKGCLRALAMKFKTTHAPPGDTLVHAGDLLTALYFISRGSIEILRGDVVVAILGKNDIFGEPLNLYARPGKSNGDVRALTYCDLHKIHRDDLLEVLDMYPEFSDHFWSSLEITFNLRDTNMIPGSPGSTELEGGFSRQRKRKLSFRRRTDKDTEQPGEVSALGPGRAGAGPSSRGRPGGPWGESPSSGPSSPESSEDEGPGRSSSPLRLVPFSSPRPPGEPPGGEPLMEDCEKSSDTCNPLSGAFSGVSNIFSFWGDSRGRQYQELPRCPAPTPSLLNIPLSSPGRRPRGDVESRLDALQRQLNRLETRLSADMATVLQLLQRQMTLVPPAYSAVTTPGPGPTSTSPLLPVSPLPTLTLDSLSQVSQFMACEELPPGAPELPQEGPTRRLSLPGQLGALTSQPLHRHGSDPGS

Which GI90 (HGC-27) does the source give for `CN1C[C@H](C(=O)Nc2ccc(Cl)cc2)[C@@H](c2ccc(/C=C/C(=O)Nc3ccccc3N)cc2)C1` [listing 1 of 2 here] here?
Its GI90 is 1 µM.

What about the inhibition in vivo at 50 mg/kg (BEL-7404) of the same compound?
The inhibition in vivo at 50 mg/kg was over 60%.

With `CN1C[C@H](C(=O)Nc2ccc(Cl)cc2)[C@@H](c2ccc(/C=C/C(=O)Nc3ccccc3N)cc2)C1` [listing 2 of 2 here] as the compound, how does the Activity (Mus musculus [1]) read?
The Activity was “Active”.

What about the inhibition (SGC-7901 [2]) of the same compound?
Its inhibition is “Dose-dependent effect”.

And the Activity (SGC-7901 [3])?
The Activity was “Dose-dependent effect”.

And the inhibition (SGC-7901 [4])?
The inhibition was “Dose-dependent effect”.

What about the Activity (Mus musculus [5]) of the same compound?
Its Activity is “Active”.

And the Activity (Mus musculus [6])?
Its Activity is “Active”.

What about the Activity (Mus musculus [7]) of the same compound?
The Activity was “Active”.

What about the Activity (Mus musculus [8]) of the same compound?
Its Activity is “Active”.

And the TGI (Homo sapiens)?
The TGI was “inactive”.

What about the Activity (Mus musculus [9]) of the same compound?
Its Activity is “Active”.

What about the Activity (SGC-7901 [10]) of the same compound?
Its Activity is “Dose-dependent effect”.

Which CLhep predicted at 1 µM [11] does the source give for `CN1C[C@H](C(=O)Nc2ccc(Cl)cc2)[C@@H](c2ccc(/C=C/C(=O)Nc3ccccc3N)cc2F)C1` (racemic) here?
Its CLhep predicted at 1 µM is 36 mL/min/kg.

And the IC50 (Cytochrome P450 2D6)?
The IC50 was 9 µM.

What about the IC50 [12] of the same compound?
Its IC50 is 7 µM.
